Results published in paper PMC8985159 (RSC Chemical Biology, 2022).
Like-named read-outs stand apart in the source and are kept apart here.

Assays:
[1] = molecular target: T1, N-terminally labelled Nluc-Sirt2 fusion protein (Homo sapiens, UniProt Q8IXJ6); assay: NanoBRET assay, N-terminal Nluc-Sirt2 fusion in HEK293T cells
T1 sequence (Q8IXJ6 50-356): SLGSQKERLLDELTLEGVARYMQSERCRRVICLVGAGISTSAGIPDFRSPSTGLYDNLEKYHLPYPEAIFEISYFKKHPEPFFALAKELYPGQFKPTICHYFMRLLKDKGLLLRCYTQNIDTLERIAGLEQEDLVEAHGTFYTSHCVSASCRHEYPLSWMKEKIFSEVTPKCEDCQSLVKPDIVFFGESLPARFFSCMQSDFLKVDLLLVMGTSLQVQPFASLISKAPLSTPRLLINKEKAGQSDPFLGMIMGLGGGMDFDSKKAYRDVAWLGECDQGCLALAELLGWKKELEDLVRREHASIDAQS

Sirt2 [2] = molecular target: T2, Sirt2 (Homo sapiens, UniProt Q8IXJ6); conditions: read-out: In vitro Sirt2 activity assay IC50; cited from earlier work
T2 sequence (Q8IXJ6 56-356): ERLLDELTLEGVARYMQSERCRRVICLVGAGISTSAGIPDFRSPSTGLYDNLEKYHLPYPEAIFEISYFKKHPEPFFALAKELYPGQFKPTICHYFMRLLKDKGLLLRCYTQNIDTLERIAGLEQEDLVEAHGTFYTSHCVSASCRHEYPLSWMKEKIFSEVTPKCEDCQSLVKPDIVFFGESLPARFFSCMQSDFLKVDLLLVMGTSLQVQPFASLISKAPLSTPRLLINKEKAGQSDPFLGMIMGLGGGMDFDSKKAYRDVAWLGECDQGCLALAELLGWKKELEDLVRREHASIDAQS

Sirt1_134-747 = molecular target: T3, Sirt1_134-747 (Homo sapiens, UniProt Q96EB6); assay: Sirtuin deacetylation activity assay; assay type: biochemical
T3 sequence (Q96EB6 134-747): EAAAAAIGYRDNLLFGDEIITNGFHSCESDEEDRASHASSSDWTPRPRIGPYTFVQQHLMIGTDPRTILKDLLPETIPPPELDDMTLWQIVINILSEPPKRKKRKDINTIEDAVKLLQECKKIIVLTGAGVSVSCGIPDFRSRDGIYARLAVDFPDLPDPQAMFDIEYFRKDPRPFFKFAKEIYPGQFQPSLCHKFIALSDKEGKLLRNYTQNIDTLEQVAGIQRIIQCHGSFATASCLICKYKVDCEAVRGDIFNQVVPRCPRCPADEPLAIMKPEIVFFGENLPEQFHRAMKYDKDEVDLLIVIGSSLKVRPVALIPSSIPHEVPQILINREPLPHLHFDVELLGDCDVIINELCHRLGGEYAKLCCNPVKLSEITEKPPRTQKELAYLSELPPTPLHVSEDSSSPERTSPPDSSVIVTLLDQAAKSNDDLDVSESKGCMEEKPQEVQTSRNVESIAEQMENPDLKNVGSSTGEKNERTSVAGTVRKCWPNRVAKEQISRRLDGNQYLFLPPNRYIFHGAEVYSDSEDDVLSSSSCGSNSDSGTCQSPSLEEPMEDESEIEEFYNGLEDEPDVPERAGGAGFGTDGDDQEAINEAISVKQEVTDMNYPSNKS

Sirt2_56-356 [3] = molecular target: T4, Sirt2_56-356 (Homo sapiens, UniProt Q8IXJ6); assay: Fluorescence polarization assay; assay type: binding
T4 sequence (Q8IXJ6 56-356): T2 sequence (Q8IXJ6 56-356)

human recombinant HDAC6 = molecular target: T5, human recombinant HDAC6 (Homo sapiens, UniProt Q9UBN7); assay: HDAC6 activity assay; assay type: biochemical
T5 sequence (Q9UBN7 1-1215): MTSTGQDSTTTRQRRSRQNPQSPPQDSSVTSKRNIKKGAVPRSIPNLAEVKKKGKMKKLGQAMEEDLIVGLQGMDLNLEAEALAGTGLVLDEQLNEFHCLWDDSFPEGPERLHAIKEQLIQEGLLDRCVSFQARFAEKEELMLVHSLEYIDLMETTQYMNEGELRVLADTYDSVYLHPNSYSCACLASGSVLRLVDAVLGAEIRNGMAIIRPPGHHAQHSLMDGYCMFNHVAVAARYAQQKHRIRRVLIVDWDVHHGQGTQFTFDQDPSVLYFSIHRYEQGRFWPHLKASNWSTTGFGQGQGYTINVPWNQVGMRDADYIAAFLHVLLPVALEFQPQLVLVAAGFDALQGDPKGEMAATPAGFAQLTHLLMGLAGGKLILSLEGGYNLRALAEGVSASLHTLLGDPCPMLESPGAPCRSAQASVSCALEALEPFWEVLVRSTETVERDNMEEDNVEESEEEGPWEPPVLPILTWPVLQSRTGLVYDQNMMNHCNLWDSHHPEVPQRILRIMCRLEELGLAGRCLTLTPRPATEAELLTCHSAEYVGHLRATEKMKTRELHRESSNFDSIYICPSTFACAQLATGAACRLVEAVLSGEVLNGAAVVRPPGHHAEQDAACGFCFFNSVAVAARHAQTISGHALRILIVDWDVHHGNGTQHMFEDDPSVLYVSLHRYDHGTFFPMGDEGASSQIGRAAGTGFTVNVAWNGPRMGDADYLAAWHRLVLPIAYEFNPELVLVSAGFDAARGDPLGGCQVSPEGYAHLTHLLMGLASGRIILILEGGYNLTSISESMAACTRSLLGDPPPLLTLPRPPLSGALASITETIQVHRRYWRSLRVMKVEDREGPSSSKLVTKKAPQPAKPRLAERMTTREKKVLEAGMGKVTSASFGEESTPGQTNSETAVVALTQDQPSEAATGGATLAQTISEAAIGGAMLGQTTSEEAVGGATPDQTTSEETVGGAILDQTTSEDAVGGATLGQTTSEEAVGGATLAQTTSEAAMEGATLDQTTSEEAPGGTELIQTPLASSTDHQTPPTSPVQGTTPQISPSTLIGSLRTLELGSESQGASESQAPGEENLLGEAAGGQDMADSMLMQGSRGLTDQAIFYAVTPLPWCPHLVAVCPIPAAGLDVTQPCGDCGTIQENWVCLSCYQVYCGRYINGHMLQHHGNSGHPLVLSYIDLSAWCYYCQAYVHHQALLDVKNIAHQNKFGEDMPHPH
In short: (§1)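 Enzyme was incubated with serially diluted test compound in DMSO and ZMAL (added from a 126 μM solution) for 90 min at 37 °C. Stop solution (33 μM trichostatin A, 6 mg/mL trypsin) was added, followed by 30 min at 37 °C. Fluorescence read at Ex 390 / Em 460 nm.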

Sirt2_56-356 [4] = molecular target: T4, Sirt2_56-356; assay: Sirtuin deacetylation activity assay; assay type: biochemical
PC-3M-luc cells [5] = assay: Migration assay; assay type: cell-based, human
human recombinant HDAC1 = human recombinant HDAC1 (Homo sapiens, UniProt Q13547); assay: HDAC1 activity assay; assay type: biochemical
In short: as §1

Sirt2_56-356 [6] = molecular target: T4, Sirt2_56-356; assay: Sirt2 demyristoylation activity assay; assay type: biochemical
Sirt3_118-395 = molecular target: T6, Sirt3_118-395 (Homo sapiens, UniProt Q9NTG7); assay: Sirtuin deacetylation activity assay; assay type: biochemical
T6 sequence (Q9NTG7 118-395): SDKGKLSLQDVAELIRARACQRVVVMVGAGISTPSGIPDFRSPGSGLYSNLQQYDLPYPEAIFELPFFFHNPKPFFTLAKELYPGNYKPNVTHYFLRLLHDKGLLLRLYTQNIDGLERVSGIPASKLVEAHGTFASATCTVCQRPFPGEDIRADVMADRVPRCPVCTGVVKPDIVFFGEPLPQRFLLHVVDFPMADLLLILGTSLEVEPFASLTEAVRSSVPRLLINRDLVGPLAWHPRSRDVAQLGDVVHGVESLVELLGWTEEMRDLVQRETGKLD

[7] = tested on: α-tubulin acetylation in PC-3M-luc cells; assay: Acetylation levels of α-tubulin by immunofluorescence; assay type: cell-based, human; conditions: 20 μM, 5 hours
In short: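 PC-3M-luc cells were plated at 20 000 per well, incubated overnight at 37 °C and 5% CO2, then exposed to 20 μM test compound for 5 h. They were fixed in 4% PFA for 8–10 min at RT and extracted with PBS/0.1% Triton X-100. Blocking used PBS/0.1% Triton/5% FCS. […] Read-out was immunofluorescence microscopy.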

HGC-27 cells = assay: Cell viability assay; assay type: cell-based; conditions: Homo sapiens
In short: (§2)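 MTS/PMS (20:1) viability assay. Cells were seeded at 2000 per well with test compound or vehicle (0.5% DMSO final) and incubated 72 or 120 h at 37 °C, 5% CO2. Absorbance was read 2–4 h after reagent addition. Media: HEK293T in DMEM with 10% FBS, 2 mM glutamine and 1% pen-strep; HGC-27 in DMEM:Ham's 12 (1:1) with 5% FCS.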

[8] = tested on: KRas4a fatty acylation in HEK293T cells; assay: In cell inhibition of SIRT2 defatty-acylation of KRas-4a; assay type: cell-based, human; conditions: 25 μM
[9] = tested on: c-Myc protein levels in PC-3M-luc cells; assay: Western blot of c-Myc protein levels; assay type: cell-based, human; conditions: 24 h
PC-3M-luc cells [10] = assay: Cell viability assay; assay type: cell-based, human; conditions: 3 days vs 5 days
PC-3M-luc cells [11] = assay: Colony Forming Unit; assay type: cell-based, human
In short: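 PC-3M-luc cells were grown in RPMI 1640 with 10% FBS, 2 mM glutamine and 1% pen-strep, then seeded at 250 cells per well. After 2–3 h, test compound or vehicle was added (0.5% DMSO final) and plates were incubated 7 days at 37 °C, 5% CO2. Cells were PBS-washed, fixed in 4% PFA for 20 min at RT and stained with 0.01% crystal violet for 30 min. Colonies were then counted.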

HEK293T cells = assay: Cell viability assay; assay type: cell-based; conditions: Homo sapiens, HEK-293T
In short: as §2

Sirt2 [12] = molecular target: T2, Sirt2; assay: Determination of kinetic parameters for ZMAL and ZMML; assay type: biochemical; conditions: substrate of Sirt2; mean ± SD (n = 3)
[13] = tracer 13 2 μM, HEK293T, 2 h, mean ± SD
[14] = In vitro Sirt2 activity assay IC50, Table 2

Sequence of human recombinant HDAC1 (Q13547 whole entry): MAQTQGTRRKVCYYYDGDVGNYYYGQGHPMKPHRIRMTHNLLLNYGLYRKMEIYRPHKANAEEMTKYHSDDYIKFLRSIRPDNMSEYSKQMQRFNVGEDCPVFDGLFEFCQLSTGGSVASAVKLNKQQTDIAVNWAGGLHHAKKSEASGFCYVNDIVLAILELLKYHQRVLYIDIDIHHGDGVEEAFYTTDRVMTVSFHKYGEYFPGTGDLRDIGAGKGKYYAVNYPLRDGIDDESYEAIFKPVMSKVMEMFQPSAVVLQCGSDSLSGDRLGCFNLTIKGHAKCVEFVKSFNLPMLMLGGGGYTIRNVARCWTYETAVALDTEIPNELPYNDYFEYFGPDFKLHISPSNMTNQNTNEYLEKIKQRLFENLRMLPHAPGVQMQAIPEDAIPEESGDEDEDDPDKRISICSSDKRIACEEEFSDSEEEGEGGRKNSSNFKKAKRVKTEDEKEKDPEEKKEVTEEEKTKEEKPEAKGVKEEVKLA

IC50 (Sirt1_134-747) [µM]	IC50 (human recombinant HDAC6) [µM]	IC50 (human recombinant HDAC1) [µM]	IC50 (Sirt3_118-395) [µM]	IC50 (Sirt2_56-356 [6]) [µM]	IC50 [1] [µM]	IC50 (Sirt2_56-356 [4]; [14]) [µM]	SMILES	other results
							O=C(NCc1cccnc1)c1ccc2c(c1)C1C3CCC(C3)C1C(c1ccccc1)N2 (stereo not drawn) [AEM2, reference compound]	IC50 ([1]; read-out: NanoBRET assay IC50, tracer 13 2 μM, HEK293T, 2 h, mean ± SD): 5.2 ± 0.2 µM; IC50 (Sirt2 [2]): 3.8 µM
> 100	> 100	> 100	> 100				CCCCCCCC(=O)Nc1ncc(Cc2cccc(OCc3cn(CCOC)nn3)c2)s1 [Compound 5]	Sirt2 binding in the FP assay compared to SirReal2 (in words) (Sirt2_56-356 [3]): weaker binding; NanoBRET assay IC50 [1, 13]: did not detect cellular Sirt2 binding; IC50 (Sirt2_56-356 [4]; Sirt2 Deacet. IC50, mean ± SD): 0.46 ± 0.21 µM; inhibition at 10 µM (PC-3M-luc cells [5]; Homo sapiens, read-out: migration inhibition): 35%; inhibition at 20 µM (Sirt2_56-356 [6]; read-out: Sirt2 Demyr. percentage of inhibition): 23.2%
> 100	> 100	> 100	> 100	> 100			COCCn1cc(COc2cccc(Cc3cnc(NC(=O)CSc4nc(-c5ccccc5)cc(-c5ccccc5)n4)s3)c2)nn1 [Compound 7]	acetylation levels of α-tubulin [7]: Only weak effects; Sirt2 binding in the FP assay compared to SirReal2 (in words) (Sirt2_56-356 [3]): weaker binding; NanoBRET assay IC50 [1, 13]: did not detect cellular Sirt2 binding; IC50 (Sirt2_56-356 [4]; Sirt2 Deacet. IC50, mean ± SD): 620 ± 72 µM; decreased potency compared to the positive control SirReal2 (Sirt2_56-356 [4]; Sirt2 deacetylation): more than 1000 fold
> 100	> 100	> 100	> 100	3.9 ± 0.2	1 ± 0.05	0.16 ± 0.02	Cc1cc(C)nc(SCC(=O)Nc2ncc(Cc3cccc(OCc4cn(Cc5ccccc5C)nn4)c3)s2)n1 [Compound 8]	
> 100	> 100	> 100	> 100	2 ± 0.3	0.4 ± 0.02	0.17 ± 0.02	Cc1ccc(Cn2cc(COc3cccc(Cc4cnc(NC(=O)CSc5nc(C)cc(C)n5)s4)c3)nn2)cc1 [Compound 9]	
> 100	> 100	> 100	> 100		0.098 ± 0.004	0.12 ± 0.01	Cc1cc(C)nc(SCC(=O)Nc2ncc(Cc3cccc(OCc4cn(Cc5ccc(OCCN6CCOCC6)cc5)nn4)c3)s2)n1 [Compound 12]	acetylation levels of α-tubulin [7]: elevated; IC50 (Sirt2_56-356 [3]): 0.07 ± 0.02 µM; NanoBRET binding in digitonin permeabilized vs untreated cells ([1]; digitonin 50 μg mL−1): None of the tested compounds revealed significant differences in the NanoBRET signals between permeabilized (digitonin) and untreated cells; GI50 (HGC-27 cells): 8.21 ± 0.59 µM; KRas4a acylation levels (in words) [8]: increased acylation levels of KRas4a compared to DMSO treated cells; concentration-dependent effect on cell migration (PC-3M-luc cells [5]): concentration-dependent inhibition of migration; c-Myc protein levels (in words) ([9]; 10 μM): completely absent; concentration dependence of c-Myc levels [9]: reduced in a concentration-dependent manner; dependence of the effect on cell viability on incubation time (PC-3M-luc cells [10]): higher effects on the cell viability of PC-3M-luc cells could be observed after prolonged incubation time; effect on colony formation (in words) (PC-3M-luc cells [11]): Colony formation was almost completely prevented; GI50 (HEK293T cells): 7.7 ± 0.71 µM
							CC(=O)NCCCCC(NC(=O)OCc1ccccc1)C(=O)Nc1ccc2c(C)cc(=O)oc2c1 (stereo not drawn) [ZMAL, Z-(Ac)Lys-AMC]	Km (Sirt2 [12]): 510 ± 95 µM
							CCCCCCCCCCCCCC(=O)NCCCCC(NC(=O)OCc1ccccc1)C(=O)Nc1ccc2c(C)cc(=O)oc2c1 (stereo not drawn) [ZMML]	Km (Sirt2 [12]): 6.7 ± 1 µM
